Test results from ChEMBL document CHEMBL1124806, “Synthesis of quaternary amine ether lipids and evaluation of neoplastic cell growth inhibitory properties” (J Med Chem, 1990).

Columns and labels:
[1] = test system: HL-60; experiment: Inhibition of neoplastic cell proliferation with the HL-60 human promyelocytic leukemia cells; type: functional; settings: read-out: ID50 (the source's name)
Method in brief: (§1)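 HL-60 cells are kept in RPMI 1640 with 10% FBS and 2 mM glutamine under 5% CO2. They are seeded at 5 × 10^5 cells/mL with a range of lipid concentrations, diluted into medium from 1 mg/mL ethanol stocks. After 48 h, viable cells are counted by hemocytometer with trypan blue. ID50 values are averaged, and SD is taken from the averaged ID50s.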

[2] = test system: HL-60; experiment: Inhibition of neoplastic cell proliferation in the HL-60 human promyelocytic leukemia cells; type: functional; settings: read-out: ID50 (the source's name); method in brief: as §1
[3] = target: Protein kinase C (PKC); experiment: Inhibition of Protein Kinase C (PKC) isolated from HL-60 human promyelocytic leukemia cells; type: cell-free
Method in brief: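 Partially purified PKC from HL-60 cells, pH 7.5, in 25 mM Tris, 10 mM MgCl2, 0.1 mM CaCl2, 40 μg/mL histone, 20 μg/mL phosphatidylserine, 2.5 μM OAG, and 10 μM ATP with [γ-32P]ATP. Analogue in ethanol is added before the enzyme starts the reaction, with a 0.1% ethanol control. The reaction runs 20 min at 30 °C and is stopped with BSA and ice-cold 25% TCA. Filter-bound 32P-histone is counted; duplicates.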

SMILES | IC50 [1] [nM] | IC50 [2] [nM] | IC50 [3] [nM]
CCCCCCCCCCCCCCCCSCC(C[N+](C)(C)CCO)OC (stereo unspecified) | 4660 | – | –
CCCCCCCCCCCCCCCCOCC(COCCCCCC[N+](C)(C)C)OC.[Br-] (stereo unspecified) | – | 1750 | > 40000
CCCCCCCCCCCCCCCCSCC(C[N+](C)(C)CCO)OCC (stereo unspecified) | 3720 | – | –
CCCCCCCCCCCCCCCCOCCC[N+](C)(C)C.[Br-] | – | 1610 | > 40000
CCCCCCCCCCCCCCCCOCC(C[N+](C)(C)C)OC.[Br-] (stereo unspecified) | – | 1590 | > 40000
CCCCCCCCCCCCCCCCOCCCOCCCC[N+](C)(C)C | – | 1560 | –
CCCCCCCCCCCCCCCCOCC(COCCCC[N+](C)(C)C)OCC.[Br-] (stereo unspecified) | – | 1860 | > 40000
CCCCCCCCCCCCCCCCOCC(COCCC[N+](C)(C)C)OC (stereo unspecified) | – | 1200 | –
CCCCCCCCCCCCCCCCOCC(C[N+](CC)(CC)CC)OCC (stereo unspecified) | – | 680 | –
CCCCCCCCCCCCCCCCSCC(COCCCC[N+](C)(C)C)OCC (stereo unspecified) | – | 1830 | –
CCCCCCCCCCCCCCCCCCOCC(COP(=O)([O-])OCC[N+](C)(C)C)OC (stereo unspecified) [EDELFOSINE] | – | 2010 | 12000
CCCCCCCCCCCCCCCCOCC(C[n+]1ccccc1)OCC (stereo unspecified) | – | 1010 | –
CCCCCCCCCCCCCCCCOCC(C[N+]1(C)CCC(O)CC1)OCC (stereo unspecified) | – | 2720 | –
CCCCCCCCCCCCCCCCOCC(COCC[N+](C)(C)C)OC.[Br-] (stereo unspecified) | – | 1850 | 31000
CCCCCCCCCCCCCCCCOCC(COCCCC[n+]1ccccc1)OCC (stereo unspecified) | – | 780 | –
CC1(C)OCC(C[N+](C)(C)CCO)O1 (stereo unspecified) | – | > 10000 | –
CCCCCCCCCCCCCCCCSCC(C[N+](C)(C)CCCO)OCC (stereo unspecified) | 2950 | – | –

Second part, the molecule after the results:

IC50 [1] [nM] | IC50 [2] [nM] | IC50 [3] [nM] | SMILES
– | 3350 | 5000 | CCCCCCCCCCCCCCCCCCSCC(C[N+](C)(C)CCCO)OC.[I-] (stereo unspecified)
– | 3790 | – | CCCCCCCCCCCCCCCCOCC(COCCCCCCCCCC[N+](C)(C)C)OC (stereo unspecified)
– | 820 | > 40000 | CCCCCCCCCCCCCCCCOCCC[n+]1ccccc1.[Br-]
– | 1260 | – | CCCCCCCCCCCCCCCCCCOCC(COCCCC[N+](C)(C)C)OCC (stereo unspecified)
– | 6470 | 13000 | CCCCCCCCCCCCCCCCCC1OCC(C[N+](C)(C)CCCO)O1.[Br-] (stereo unspecified)
– | 2300 | > 40000 | CCCCCCCCCCCCCCCCOCC(COCCCC[N+](C)(C)C)OC.[Br-] (stereo unspecified)
– | 2820 | – | CCCCCCCCCCCCCCCCCC1OCC(COCCCC[N+](C)(C)C)O1 (stereo unspecified)
– | 2200 | 25000 | CCCCCCCCCCCCCCCCSCC(C[N+](C)(C)C)OC.[Br-] (stereo unspecified)
